The values below come from PMC5378063 (Medicinal chemistry (Shariqah (United Arab Emirates)), 2009).

Assay [1] deals with M.tuberculosis H37Rv RFPr. Briefly: MIC, agar dilution method. In kind it is cell-based, Mycobacterium tuberculosis.
Assay [2] concerns M.bovis BCG Tokyo. Briefly: MIC, agar dilution method. In kind it is cell-based.
Assay [3] has as its system M.intracellulare ATCC15984. Briefly: MIC, agar dilution method. Format: cell-based.
The subject of assay [4] is M.tuberculosis H37Rv INHr. Nature of the assay: MIC, agar dilution method. In kind it is cell-based, Mycobacterium tuberculosis.
Assay [5] concerns M.tuberculosis H37Rv. Nature of the assay: MIC, agar dilution method. Format: cell-based, Mycobacterium tuberculosis.
Assay [6] has as its system M.avium Flamingo. Nature of the assay: MIC, agar dilution method. In kind it is cell-based.
The test system of assay [7] is bacterial growth. Briefly: In vitro rescue studies with vitamin K supplementation. Format: cell-based. The settings on record: 22a ~2μM; vitamin K even at 400 μM.
The subject of assay [8] is DosS or DosR. Briefly: DosS/DosR upregulation. In kind it is cell-based, Mycobacterium tuberculosis. The settings on record: unpublished data.
For assay [9], the system named is M.fortuitum NIHJ1615. Nature of the assay: MIC, agar dilution method. In kind it is cell-based.
Assay [10] relates to M.smegmatis Takeo. Briefly: MIC, agar dilution method. Format: cell-based.
For assay [11], the system named is nonreplicating Mtb. Briefly: Killing of nonreplicating bacteria, Wayne low oxygen model. Format: cell-based, Mycobacterium tuberculosis. In short, it runs like this:
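Aerobic preculture diluted 100-fold into tubes sealed with rubber septa, degassed with N₂ and held anaerobically for 24 days, into nonreplicating phase 2 of a modified Wayne model. Test compound in degassed solution was added and incubation continued for 96 h. Suspensions were then diluted and plated, grown aerobically at 37 °C, and colonies counted.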

Assay [12] relates to M.aurum. Briefly: MIC, agar dilution method. Format: cell-based.
The mark [13] stands for this setting: Mycobacterium tuberculosis, H37RV.
Where [14] appears, read: Mycobacterium tuberculosis variant bovis BCG, BCG.
Where [15] appears, read: Mycobacterium intracellulare, ATCC15984.
Setting [16] is: 10 μg/mL, 96 h exposure after 24 days anaerobic.

Values after ≈ are worked out from the molar mass of the structure shown. Some results are limits rather than exact numbers.

With `NNC(=O)c1ccncc1` [INH, isoniazid], the MIC in assay [1] (setting [13]) is 0.05 µg/mL (≈ 0.365 µM); in assay [2] (setting [14]), 0.1 µg/mL (≈ 0.729 µM); in [3] (setting [15]) it was 12.5 µg/mL (≈ 91.1 µM); in assay [4] (setting [13]), above 25 µg/mL; in [5] (setting [13]), 0.1 µg/mL (≈ 0.729 µM); in assay [6] (Mycobacterium avium), above 25 µg/mL.
Consider `CO[C@H]1/C=C/O[C@@]2(C)Oc3c(C)c(O)c4c(O)c(c(/C=N/N5CCN(C)CC5)c(O)c4c3C2=O)NC(=O)/C(C)=C\C=C\[C@H](C)[C@H](O)[C@@H](C)[C@@H](O)[C@@H](C)[C@H](OC(C)=O)[C@@H]1C` [RFP, rifampicin], for which the MIC in assay [1] (setting [13]) is above 25 µg/mL; in [2] (setting [14]), 0.1 µg/mL (≈ 0.122 µM); in assay [3] (setting [15]), 3.1 µg/mL (≈ 3.77 µM); in assay [5] (setting [13]) it was 0.2 µg/mL (≈ 0.243 µM); in [6] (Mycobacterium avium), 3.1 µg/mL (≈ 3.77 µM).
Turning to `C=CCN(C)CCCCCCCCOc1ccc(C(=O)c2ccc(Cl)cc2)c(O)c1` [22a, allylaminomethanone-A], the MIC in assay [1] (M.tuberculosis H37Rv RFPr, agar dilution) was 1.5 µg/mL (≈ 3.49 µM); in assay [2] (M.bovis BCG Tokyo, agar dilution), 3.1 µg/mL (≈ 7.21 µM); in [3] (M.intracellulare ATCC15984, agar dilution), 6.3 µg/mL (≈ 14.7 µM); in assay [4] (M.tuberculosis H37Rv INHr, agar dilution), 1.5 µg/mL (≈ 3.49 µM); in assay [5] (M.tuberculosis H37Rv, agar dilution) it was 1.0 µg/mL (≈ 2.33 µM); in [9], 12.5 µg/mL (≈ 29.1 µM). Also, the MIC in [10] is 12.5 µg/mL (≈ 29.1 µM); in [12], 6.3 µg/mL (≈ 14.7 µM); in assay [6] (M.avium Flamingo, agar dilution), 6.3 µg/mL (≈ 14.7 µM). For the same compound, the “rescue of bacterial growth by supplementation with vitamin K” value in assay [7] was “not completely rescued”. Moreover, the “upregulation of DosS or DosR” value in assay [8] is listed as “did not upregulate”. Moreover, the “more effective in killing nonreplicating bacteria than ethambutol” value in assay [11] (setting [16]) came out at 320 fold. In [11] (setting [16]), the “more effective in killing nonreplicating bacteria than isoniazid” value was 180 fold. For the same compound, in assay [11] (setting [16]), the “more effective in killing nonreplicating bacteria than rifampicin” value is recorded as 3 fold. Besides, in assay [11] (50 μg/mL, 96 h exposure), the “colonies after treatment of nonreplicating Mtb” value is reported as “no countable colonies”.
